Experimental data reported in ChEMBL document CHEMBL2021824, “Structural modifications modulate stability of glutathione-activated arylated diazeniumdiolate prodrugs” (Bioorg Med Chem, 2012).
The source made the active and inactive calls. The calls are words filed in the database; no cut-off is given here.

Key:
NCI-H1703 [1] = assay: Antiproliferative activity against human NCI-H1703 cells after 48 hrs by MTT assay; type: functional, cell-based; details: NCI-H1703, 48 h
[2] = Half life of the compound in GSH-containing buffer; type: physicochemical
Summary of the method: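 Loss of the diazeniumdiolate chromophore followed by UV-visible spectrophotometry at 37 °C. Absorbance was tracked at each compound's λmax. kobs came from a first-order exponential fit and half-life was derived from it. Mean (SE).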

[3] = Prodrug activation assessed as GSH-induced nitric oxide production per mol of the compound by chemiluminescence assay; type: physicochemical
Summary of the method: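 Phosphate buffer, pH 7.4, containing 4 mM GSH at 37 °C was sparged with inert gas until the detector response was steady. The prodrug was then injected and NO release followed over time. The release curve was integrated to give mol NO per mol compound, reported as mean (SE).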

NCI-H1703 [4] = assay: Metabolic stability in human NCI-H1703 cells assessed as formation of arylated GSH at 5 uM after 5 mins by LC/MS analysis; type: ADME, cell-based; details: nci-h1703, 5 min
Summary of the method: (§1)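 H1703 cells plated in flasks and incubated overnight at 37 °C, then treated with 5 μM compound for 5, 30 or 60 min. Cells lysed by scraping in 10 mM HCl with freeze-thaw cycles, then deproteinized with 5-sulfosalicylic acid and centrifuged. Supernatant analyzed by LC/MS with positive APCI on a C18 column using a water/acetonitrile/0.1% formic acid gradient. Extracted ion chromatograms tracked parent and arylated GSH.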

NCI-H1703 [5] = assay: Metabolic stability in human NCI-H1703 cells assessed as formation of arylated GSH at 5 uM after 30 mins by LC/MS analysis; type: ADME, cell-based; details: nci-h1703, 0.5 h; summary of the method: as §1
NCI-H1703 [6] = assay: Metabolic stability in human NCI-H1703 cells assessed as formation of arylated GSH at 5 uM after 60 mins by LC/MS analysis; type: ADME, cell-based; details: nci-h1703, 1 h; summary of the method: as §1
NCI-H1703 [7] = assay: Antitumor activity against human NCI-H1703 cells xenografted in athymic NCr-nu/nu mouse at 20 umol/kg, ip 5 times a week for 4-weeks relative to control; type: functional, organism-based
Summary of the method: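 H1703 cells implanted in the flank of 7-week-old female athymic NCr-nu/nu mice. Dosing started once tumors reached 2 × 2 × 2 mm3 (typically four weeks). Compound was given as Pluronic P123 micelles at 20 μmol/kg ip, five times a week for four weeks. Vehicle controls received 2.25% Pluronic P123 in PBS. Tumors measured by caliper and body weights tracked. Welch-corrected t-test.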

H1703 [8] = assay: Induction of SAPK/JNK phosphorylation in human H1703 cells at 1 uM after 4 hrs by Western blotting analysis; type: cell-based
Summary of the method: (§2)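 H1703 lung adenocarcinoma cells exposed to 1 μM compound for 4 h. Western blots probed for phospho-SAPK/JNK, phospho-c-jun, ATF3, PARP (full-length and 89-kDa cleaved fragment) and cleaved effector caspases 3 and 7.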

H1703 [9] = assay: Induction of SAPK/JNK-mediated c-jun phosphorylation in human H1703 cells at 1 uM after 4 hrs by Western blotting analysis; type: cell-based; summary of the method: as §2
[10] = Induction of SAPK/JNK-mediated ATF3 upregulation in human H1703 cells at 1 uM after 4 hrs by Western blotting analysis; type: cell-based; summary of the method: as §2
NCI-H1703 [11] = assay: Induction of apoptosis in human NCI-H1703 cells assessed as PARP cleavage at 1 uM after 4 hrs by Western blotting analysis; type: functional, cell-based; summary of the method: as §2
NCI-H1703 [12] = assay: Induction of apoptosis in human NCI-H1703 cells assessed as cleaved of caspase 3 level at 1 uM after 4 hrs by Western blotting analysis; type: functional, cell-based; summary of the method: as §2
NCI-H1703 [13] = assay: Induction of apoptosis in human NCI-H1703 cells assessed as cleaved of caspase 7 level at 1 uM after 4 hrs by Western blotting analysis; type: functional, cell-based; summary of the method: as §2

SMILES | IC50 (NCI-H1703 [1]) [nM] | t1/2 [2] [min] | NO yield [3] [mol/mol] | further results
CCOC(=O)N1CCN(/[N+]([O-])=N/Oc2ccc([N+](=O)[O-])cc2C#N)CC1 | 550 | 33.6 | 2.04 | Stability (NCI-H1703 [4]): Stable; Stability (NCI-H1703 [5]): Stable; Stability (NCI-H1703 [6]): Unstable; Activity (NCI-H1703 [7]): Active; Activity (H1703 [8]): Active; Activity (H1703 [9]): Active; Activity [10]: Active; Activity (NCI-H1703 [11]): Active; Activity (NCI-H1703 [12]): Active; Activity (NCI-H1703 [13]): Active
CCOC(=O)N1CCCN(/[N+]([O-])=N/Oc2ccc([N+](=O)[O-])cc2[N+](=O)[O-])CC1 | – | – | 2 | –
CCOC(=O)N1CCN(/[N+]([O-])=N/Oc2ccc(C#N)cc2C#N)CC1 | > 20000 | 918 | – | –
CCOC(=O)N1CCCN(/[N+]([O-])=N/Oc2ccc(C#N)cc2[N+](=O)[O-])CC1 | 680 | 42.6 | 1.96 | –
CCOC(=O)N1CCN(/[N+]([O-])=N/Oc2ccc(C#N)cc2[N+](=O)[O-])CC1 | 730 | 22.1 | 2.02 | –
CCOC(=O)N1CCCN(/[N+]([O-])=N/Oc2ccc([N+](=O)[O-])cc2C#N)CC1 | 2620 | 66 | 2.01 | –
CCOC(=O)N1CCN(/[N+]([O-])=N/Oc2ccc([N+](=O)[O-])cc2[N+](=O)[O-])CC1 | 1080 | – | 1.96 | –
